Reference: ChEMBL document CHEMBL1938381, “Design, synthesis, and structure-activity relationship studies of conformationally restricted mutilin 14-carbamates” (2012)
In brackets after ≈: the same amount, converted by molar mass.

How the values were obtained:
Assay type in all cases: functional
Staphylococcus aureus [1] = test: Antibacterial activity against methicillin-susceptible Staphylococcus aureus by agar microdilution method
Outline: (§1)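 MIC by agar microdilution following NCCLS standard M7-A6 (2003), tested against clinical isolates: MRSA n = 6, MRSE n = 5, MSSA n = 5, MSSE n = 5; values given as a single MIC or a range across isolates.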

[2] = tested on: Staphylococcus epidermidis; test: Antibacterial activity against methicillin-resistant Staphylococcus epidermidis by agar microdilution method; outline: as §1
[3] = tested on: Staphylococcus epidermidis; test: Antibacterial activity against methicillin-susceptible Staphylococcus epidermidis by agar microdilution method; outline: as §1
Staphylococcus aureus [4] = test: Antibacterial activity against methicillin-resistant Staphylococcus aureus by agar microdilution method; outline: as §1
Streptococcus pneumoniae [5] = test: Antibacterial activity against Streptococcus pneumoniae by agar microdilution method
Outline: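 MIC read by agar microdilution following NCCLS standard M7-A6 (2003), against a panel of 3 Streptococcus pneumoniae clinical isolates. Values in µg/mL, given as a range where the isolates differed.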

[6] = tested on: Staphylococcus epidermidis; test: Ratio of Linezolid MIC to compound MIC for methicillin-susceptible Staphylococcus epidermidis
Streptococcus pneumoniae [7] = test: Ratio of Linezolid MIC to compound MIC for Streptococcus pneumoniae
Staphylococcus aureus [8] = test: Ratio of Linezolid MIC to compound MIC for methicillin-susceptible Staphylococcus aureus

C=C[C@]1(C)C[C@@H](OC(=O)N2Cc3ccc(NC(=O)CCN4CCN(C)CC4)cc3C2=O)[C@]2(C)[C@H](C)CC[C@]3(CCC(=O)[C@H]32)[C@@H](C)[C@@H]1O
MIC (Staphylococcus aureus [1]): 0.5 µg/mL (≈ 0.771 µM) | MIC [2]: 0.5 µg/mL (≈ 0.771 µM) | MIC [3]: 0.5 µg/mL (≈ 0.771 µM) | MIC (Staphylococcus aureus [4]): 0.5 µg/mL (≈ 0.771 µM) | MIC (Streptococcus pneumoniae [5]): 0.5 µg/mL (≈ 0.771 µM)

C=C[C@]1(C)C[C@@H](OC(=O)N2Cc3c(cccc3[N+](=O)[O-])C2=O)[C@]2(C)[C@H](C)CC[C@]3(CCC(=O)[C@H]32)[C@@H](C)[C@@H]1O
MIC (Staphylococcus aureus [1]): 0.5 µg/mL (≈ 0.953 µM) | MIC [2]: 0.5 µg/mL (≈ 0.953 µM) | MIC [3]: 0.5 µg/mL (≈ 0.953 µM) | MIC (Staphylococcus aureus [4]): 0.5 µg/mL (≈ 0.953 µM) | MIC (Streptococcus pneumoniae [5]): 0.5 µg/mL (≈ 0.953 µM)

CC(=O)NC[C@H]1CN(c2ccc(N3CCOCC3)c(F)c2)C(=O)O1 [LINEZOLID]
MIC (Staphylococcus aureus [1]): 0.5 µg/mL (≈ 1.48 µM) | MIC [3]: 0.5 µg/mL (≈ 1.48 µM)

C=C[C@]1(C)C[C@@H](OC(=O)N2CCc3cc(OCCN4CCOCC4)ccc3C2=O)[C@]2(C)[C@H](C)CC[C@]3(CCC(=O)[C@H]32)[C@@H](C)[C@@H]1O
MIC (Staphylococcus aureus [1]): 0.5 µg/mL (≈ 0.803 µM) | MIC [2]: 0.5 µg/mL (≈ 0.803 µM) | MIC [3]: 0.5 µg/mL (≈ 0.803 µM) | MIC (Staphylococcus aureus [4]): 0.5 µg/mL (≈ 0.803 µM) | MIC (Streptococcus pneumoniae [5]): 0.5 µg/mL (≈ 0.803 µM)

C=C[C@]1(C)C[C@@H](OC(=O)N2Cc3ccc(NC(=O)CCN4CCN(CCO)CC4)cc3C2=O)[C@]2(C)[C@H](C)CC[C@]3(CCC(=O)[C@H]32)[C@@H](C)[C@@H]1O
MIC (Staphylococcus aureus [1]): 2 µg/mL (≈ 2.95 µM) | MIC [2]: 2 µg/mL (≈ 2.95 µM) | MIC [3]: 2 µg/mL (≈ 2.95 µM) | MIC (Staphylococcus aureus [4]): 2 µg/mL (≈ 2.95 µM) | MIC (Streptococcus pneumoniae [5]): 4 µg/mL (≈ 5.89 µM)

C=C[C@]1(C)C[C@@H](OC(=O)N2Cc3cc(N4CCN(C)CC4)ccc3C2=O)[C@]2(C)[C@H](C)CC[C@]3(CCC(=O)[C@H]32)[C@@H](C)[C@@H]1O
Ratio [6]: 4 | MIC (Staphylococcus aureus [1]): 0.125 µg/mL (≈ 0.216 µM) | MIC [2]: 0.125 µg/mL (≈ 0.216 µM) | Ratio (Streptococcus pneumoniae [7]): 4 | MIC [3]: 0.125 µg/mL (≈ 0.216 µM) | MIC (Staphylococcus aureus [4]): 0.125 µg/mL (≈ 0.216 µM) | MIC (Streptococcus pneumoniae [5]): 0.25 µg/mL (≈ 0.433 µM) | Ratio (Staphylococcus aureus [8]): 4

C=C[C@]1(C)C[C@@H](OC(=O)N2CCc3cc(OCCN4CCCCC4)ccc3C2=O)[C@]2(C)[C@H](C)CC[C@]3(CCC(=O)[C@H]32)[C@@H](C)[C@@H]1O
MIC (Staphylococcus aureus [1]): 0.5 µg/mL (≈ 0.805 µM) | MIC [2]: 1 µg/mL (≈ 1.61 µM) | MIC [3]: 0.5 µg/mL (≈ 0.805 µM) | MIC (Staphylococcus aureus [4]): 0.5 µg/mL (≈ 0.805 µM) | MIC (Streptococcus pneumoniae [5]): 1 µg/mL (≈ 1.61 µM)

C=C[C@]1(C)C[C@@H](OC(=O)N2Cc3cc(NCc4ccccc4)ccc3C2=O)[C@]2(C)[C@H](C)CC[C@]3(CCC(=O)[C@H]32)[C@@H](C)[C@@H]1O
MIC (Staphylococcus aureus [1]): 2 µg/mL (≈ 3.42 µM) | MIC [2]: 2 µg/mL (≈ 3.42 µM) | MIC [3]: 2 µg/mL (≈ 3.42 µM) | MIC (Staphylococcus aureus [4]): 2 µg/mL (≈ 3.42 µM) | MIC (Streptococcus pneumoniae [5]): 2 µg/mL (≈ 3.42 µM)

C=C[C@]1(C)C[C@@H](OC(=O)N2Cc3ccc(NC(=O)[C@@H](N)C(C)C)cc3C2=O)[C@]2(C)[C@H](C)CC[C@]3(CCC(=O)[C@H]32)[C@@H](C)[C@@H]1O.Cl
MIC (Staphylococcus aureus [1]): 1 µg/mL | MIC [2]: 1 µg/mL | MIC [3]: 1 µg/mL | MIC (Staphylococcus aureus [4]): 1 µg/mL | MIC (Streptococcus pneumoniae [5]): 2 µg/mL

C=C[C@]1(C)C[C@@H](OC(=O)N2CCc3cc(OCCCN4CCN(C)CC4)ccc3C2=O)[C@]2(C)[C@H](C)CC[C@]3(CCC(=O)[C@H]32)[C@@H](C)[C@@H]1O
MIC (Staphylococcus aureus [1]): 0.5 µg/mL (≈ 0.769 µM) | MIC [2]: 0.5 µg/mL (≈ 0.769 µM) | MIC [3]: 0.5 µg/mL (≈ 0.769 µM) | MIC (Staphylococcus aureus [4]): 0.5 µg/mL (≈ 0.769 µM) | MIC (Streptococcus pneumoniae [5]): 0.5 µg/mL (≈ 0.769 µM)

C=C[C@]1(C)C[C@@H](OC(=O)N2Cc3ccc(NC(=O)CN4CCN(C)CC4)cc3C2=O)[C@]2(C)[C@H](C)CC[C@]3(CCC(=O)[C@H]32)[C@@H](C)[C@@H]1O
MIC (Staphylococcus aureus [1]): 0.5 µg/mL (≈ 0.788 µM) | MIC [2]: 0.5 µg/mL (≈ 0.788 µM) | MIC [3]: 0.5 µg/mL (≈ 0.788 µM) | MIC (Staphylococcus aureus [4]): 0.5 µg/mL (≈ 0.788 µM) | MIC (Streptococcus pneumoniae [5]): 0.5 µg/mL (≈ 0.788 µM)

C=C[C@]1(C)C[C@@H](OC(=O)N2Cc3ccc([N+](=O)[O-])cc3C2=O)[C@]2(C)[C@H](C)CC[C@]3(CCC(=O)[C@H]32)[C@@H](C)[C@@H]1O
MIC (Staphylococcus aureus [1]): 0.5 µg/mL (≈ 0.953 µM) | MIC [2]: 0.5 µg/mL (≈ 0.953 µM) | MIC [3]: 0.5 µg/mL (≈ 0.953 µM) | MIC (Staphylococcus aureus [4]): 0.5 µg/mL (≈ 0.953 µM) | MIC (Streptococcus pneumoniae [5]): 0.5 µg/mL (≈ 0.953 µM)

C=C[C@]1(C)C[C@@H](OC(=O)N2CCc3cc(OCCCN4CCOCC4)ccc3C2=O)[C@]2(C)[C@H](C)CC[C@]3(CCC(=O)[C@H]32)[C@@H](C)[C@@H]1O
MIC (Staphylococcus aureus [1]): 0.5 µg/mL (≈ 0.785 µM) | MIC [2]: 0.5 µg/mL (≈ 0.785 µM) | MIC [3]: 0.5 µg/mL (≈ 0.785 µM) | MIC (Staphylococcus aureus [4]): 0.5 µg/mL (≈ 0.785 µM) | MIC (Streptococcus pneumoniae [5]): 0.5 µg/mL (≈ 0.785 µM)

C=C[C@]1(C)C[C@@H](OC(=O)N2Cc3ccc(NC(=O)[C@H](C)N)cc3C2=O)[C@]2(C)[C@H](C)CC[C@]3(CCC(=O)[C@H]32)[C@@H](C)[C@@H]1O.Cl
MIC (Staphylococcus aureus [1]): 0.5 µg/mL | MIC [2]: 0.5 µg/mL | MIC [3]: 0.5 µg/mL | MIC (Staphylococcus aureus [4]): 0.5 µg/mL | MIC (Streptococcus pneumoniae [5]): 0.5 µg/mL

C=C[C@]1(C)C[C@@H](OC(=O)NC(=O)c2ccc(OC)cc2)[C@]2(C)[C@H](C)CC[C@]3(CCC(=O)[C@H]32)[C@@H](C)[C@@H]1O
MIC (Streptococcus pneumoniae [5]): 0.0625 µg/mL (≈ 0.126 µM)

C=C[C@]1(C)C[C@@H](OC(=O)N2Cc3c(N)cccc3C2=O)[C@]2(C)[C@H](C)CC[C@]3(CCC(=O)[C@H]32)[C@@H](C)[C@@H]1O
MIC (Staphylococcus aureus [1]): 0.0625 µg/mL (≈ 0.126 µM) | MIC [2]: 0.0625 µg/mL (≈ 0.126 µM) | MIC [3]: 0.0625 µg/mL (≈ 0.126 µM) | MIC (Staphylococcus aureus [4]): 0.0625 µg/mL (≈ 0.126 µM) | MIC (Streptococcus pneumoniae [5]): 0.0625 µg/mL (≈ 0.126 µM)
